Our source for the Delta blood pressure values is ChEMBL document CHEMBL1122179, “1-(alkylamino)isochromans: hypotensives with peripheral and central activities” (J Med Chem, 1982).

Calls of active or inactive are those of the source. The calls are words filed in the database; no cut-off is given here.

The subject of experiment [1] is Rattus norvegicus. The experiment can be described thus: Delta BP refers to oral hypotensive activity of compound which is evaluated at 4 hr and 24 hr in restrained, normotensive conscious rats at a dose of 50 mg/kg. Set-up: dose 50 mg/kg. The class given is functional, organism-based. Summed up: (§1)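 Female Sprague-Dawley rats, normotensive, restrained in a towel. Blood pressure was read directly via chronic indwelling aortic cannulas exteriorized at the nape, before and 4 and 24 h after an oral dose suspended in carboxymethylcellulose (10 mL/kg). Values from two animals were averaged at each time; a mean change of at least 5 mmHg was taken as significant (p < 0.05).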

The subject of experiment [2] is Rattus norvegicus. The experiment can be described thus: Delta BP refers to oral hypotensive activity of compound which is evaluated at 4 hr and 24 hr in restrained, normotensive conscious rats at a dose of 50 mg/kg; -15/-3. The class given is functional. A digest of the protocol: as §1
Experiment [3] deals with Rattus norvegicus. As to the kind of experiment: Delta BP refers to oral hypotensive activity of compound which is evaluated at 4 hr and 24 hr in restrained, normotensive conscious rats at a dose of 50 mg/kg; -9/-10. The class given is functional. A digest of the protocol: as §1
Experiment [4] deals with Rattus norvegicus. The experiment can be described thus: Delta BP refers to oral hypotensive activity of compound which is evaluated at 4 hr and 24 hr in restrained, normotensive conscious rats at a dose of 50 mg/kg; -2/2. The class given is functional. Summed up:
as §1

Experiment [5] concerns Rattus norvegicus. As to the kind of experiment: Delta BP refers to oral hypotensive activity of compound which is evaluated at 4 hr and 24 hr in restrained, normotensive conscious rats at a dose of 50 mg/kg; -16/-26. The class given is functional. A digest of the protocol:
as §1

For experiment [6], the system named is Rattus norvegicus. The experiment can be described thus: Delta BP refers to oral hypotensive activity of compound which is evaluated at 4 hr and 24 hr in restrained, normotensive conscious rats at a dose of 50 mg/kg; 0/-14. The class given is functional. Summed up: as §1
Experiment [7] deals with Rattus norvegicus. As to the kind of experiment: Delta BP refers to oral hypotensive activity of compound which is evaluated at 4 hr and 24 hr in restrained, normotensive conscious rats at a dose of 15 mg/kg; -8/-10. The class given is functional. A digest of the protocol: as §1
Experiment [8] relates to Rattus norvegicus. The experiment can be described thus: Delta BP refers to oral hypotensive activity of compound which is evaluated at 4 hr and 24 hr in restrained, normotensive conscious rats at a dose of 50 mg/kg; -18/-28. The class given is functional. A digest of the protocol: as §1
The subject of experiment [9] is Rattus norvegicus. The experiment can be described thus: Delta BP refers to oral hypotensive activity of compound which is evaluated at 4 hr and 24 hr in restrained, normotensive conscious rats at a dose of 50 mg/kg; -3/-1. The class given is functional. Summed up:
as §1

Experiment [10] relates to Rattus norvegicus. The experiment can be described thus: Delta BP refers to oral hypotensive activity of compound which is evaluated at 4 hr and 24 hr in restrained, normotensive conscious rats at a dose of 50 mg/kg; -20/-5. The class given is functional. Summed up: as §1
Experiment [11] deals with Rattus norvegicus. The experiment can be described thus: Delta BP refers to oral hypotensive activity of compound which is evaluated at 4 hr and 24 hr in restrained, normotensive conscious rats at a dose of 50 mg/kg; 0/-1. The class given is functional. A digest of the protocol: as §1
The subject of experiment [12] is Rattus norvegicus. The experiment can be described thus: Delta BP refers to oral hypotensive activity of compound which is evaluated at 4 hr and 24 hr in restrained, normotensive conscious rats at a dose of 50 mg/kg; -16/-14. The class given is functional. Summed up: as §1
Experiment [13] relates to Rattus norvegicus. The experiment can be described thus: Delta BP refers to oral hypotensive activity of compound which is evaluated at 4 hr and 24 hr in restrained, normotensive conscious rats at a dose of 50 mg/kg; -19/-9. The class given is functional. Summed up: as §1

On to `COc1cc2c(cc1OC)C(C)(CCN1CCN(c3cccc(C(F)(F)F)c3)CC1)OCC2` (configuration not stated), for which the Delta blood pressure entry in the experiment on Rattus norvegicus [1] is “inactive”.
As to `COc1cc2c(cc1OC)C(CN1CCN(c3ccccc3OC)CC1)OCC2` (configuration not stated), the Delta blood pressure in the experiment with Rattus norvegicus [2] is given as -15 mmHg.
Consider `COc1cc2c(cc1OC)C(CCN1CCN(c3ccccn3)CC1)OC(C)(C)C2` (configuration not stated), for which the Delta blood pressure result in the experiment with Rattus norvegicus [1] was “inactive”.
With `COc1cc2c(cc1OC)C(C)(C)COC2CCN1CCN(c2ccccc2OC)CC1` (configuration not stated), the Delta blood pressure result in the experiment with Rattus norvegicus [1] was “inactive”.
Turning to `COc1cc2c(cc1OC)C(C)(CCN1CCN(c3ccccc3OC)CC1)OCC2` (configuration not stated), in the experiment on Rattus norvegicus [3], the Delta blood pressure was -9 mmHg.
In turn, `COc1cc2c(cc1OC)C(CCN1CCN(c3cccc(C(F)(F)F)c3)CC1)OCC2` (configuration not stated) gave a Delta blood pressure in the experiment with Rattus norvegicus [4] of -2 mmHg.
`COc1cc2c(cc1OC)C(CCN1CCN(c3ccccc3Cl)CC1)OC(C)(C)C2` (configuration not stated): the Delta blood pressure result in the experiment with Rattus norvegicus [1] is “inactive”.
In the experiment with Rattus norvegicus [5], `COc1cc2c(cc1OC)C(C)(CCN1CCN(c3ccc(F)cc3)CC1)OCC2` (configuration not stated) gave a Delta blood pressure of -16 mmHg.
With `COc1cc2c(cc1OC)C(C)(C)COC2CCN1CCN(c2ccc(F)cc2)CC1` (configuration not stated), the Delta blood pressure result in the experiment with Rattus norvegicus [1] was “inactive”.
`COc1cc2c(cc1OC)C(CN1CCN(c3ccc(F)cc3)CC1)OCC2` (configuration not stated): the Delta blood pressure in the experiment with Rattus norvegicus [6] worked out at 0 mmHg.
Take `COc1cc2c(cc1OC)C(CCN1CCN(c3cccc(Cl)c3)CC1)OC(C)(C)C2` (configuration not stated): the Delta blood pressure entry with Rattus norvegicus [1] is “inactive”.
Consider `COc1cc2c(cc1OC)C(C)(C)COC2CCN1CCN(c2ccccn2)CC1` (configuration not stated), for which the Delta blood pressure entry with Rattus norvegicus [1] is “inactive”.
Same read-out and setting: as for `COc1cc2c(cc1OC)C(C)(CCN1CCN(c3cccc(Cl)c3)CC1)OCC2` (configuration not stated), the entry is “inactive”.
Consider `COc1cc2c(cc1OC)C(C)(C)COC2CCN1CCN(c2ccccc2C)CC1` (configuration not stated), for which the Delta blood pressure in the experiment with Rattus norvegicus [7] is recorded as -8 mmHg; in the experiment with Rattus norvegicus [8] it was -18 mmHg.
Regarding `COc1cc2c(cc1OC)C(CN1CCN(c3cccc(Cl)c3)CC1)OCC2` (configuration not stated), in the experiment on Rattus norvegicus [1], the Delta blood pressure entry is “inactive”.
The same measure, in the same setting: as for `COc1cc2c(cc1OC)C(CCN1CCN(c3ccccc3)CC1)OC(C)(C)C2` (configuration not stated), the entry is “inactive”.
`COc1cc2c(cc1OC)C(C)(CCN1CCN(c3ccccc3Cl)CC1)OCC2` (configuration not stated) displayed a Delta blood pressure in the experiment on Rattus norvegicus [9] of -3 mmHg.
In the case of `COc1cc2c(cc1OC)C(CN1CCN(c3ccccc3)CC1)OCC2` (configuration not stated), the Delta blood pressure with Rattus norvegicus [10] is recorded as -20 mmHg.
Turning to `COc1cc2c(cc1OC)C(CN1CCN(c3ccccc3Cl)CC1)OCC2` (configuration not stated), the Delta blood pressure entry with Rattus norvegicus [1] was “inactive”.
In the experiment with Rattus norvegicus [11], `COc1cc2c(cc1OC)C(C)(C)COC2CCN1CCN(c2cccc(C(F)(F)F)c2)CC1` (configuration not stated) yielded a Delta blood pressure of 0 mmHg.
Regarding `COc1cc2c(cc1OC)C(CCCN1CCN(c3ccccc3C)CC1)(c1ccc(F)cc1)OCC2` (configuration not stated), in the experiment on Rattus norvegicus [1], the Delta blood pressure result was “inactive”.
On to `COc1cc2c(cc1OC)C(C)(C)COC2CCN1CCN(c2ccccc2)CC1` (configuration not stated), for which the Delta blood pressure in the experiment with Rattus norvegicus [12] is recorded as -16 mmHg.
As to `COc1cc2c(cc1OC)C(CN1CCN(c3ccccn3)CC1)OCC2` (configuration not stated), in the experiment on Rattus norvegicus [1], the Delta blood pressure result is “inactive”.
In the experiment on Rattus norvegicus [13], `COc1cc2c(cc1OC)C(CCN1CCN(c3ccccc3C)CC1)OCC2` (configuration not stated) had a Delta blood pressure of -19 mmHg.
Take `COc1cc2c(cc1OC)C(CCCN1CCN(c3ccccc3Cl)CC1)(c1ccc(F)cc1)OCC2` (configuration not stated): the Delta blood pressure result in the experiment on Rattus norvegicus [1] is “inactive”.
Take `COc1cc2c(cc1OC)C(CCN1CCN(c3ccc(F)cc3)CC1)OC(C)(C)C2` (configuration not stated): in the experiment on Rattus norvegicus [5], the Delta blood pressure is given as -16 mmHg.
